# Measured values: ChEMBL document CHEMBL3734725, “Design, synthesis and preliminary biological studies of pyrrolidine derivatives as Mcl-1 inhibitors” (Bioorg Med Chem, 2015)
# Tests used:
# [1] = biological target: Induced myeloid leukemia cell differentiation protein Mcl-1 (Homo sapiens, UniProt Q07820); assay: Competitive binding affinity to Mcl-1 (unknown origin) using 5-FAM-Bid-BH3 peptide preincubated for 30 mins before 5-FAM-Bid-BH3 peptide addition and measured 20 mins after 5-FAM-Bid-BH3 peptide addition by fluorescence polarization assay
# Procedure, shortened: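 Mcl-1 preincubated 30 min at room temperature with compound in PBS (pH 7.3; 140 mM NaCl, 2.7 mM KCl, 1.8 mM KH₂PO₄). IC50 fitted, Ki calculated; three separate experiments.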
# [2] = Antiproliferative activity against human PC3 cells after 48 hrs by MTT assay; assay type: functional, cell-based; details: PC-3, 48 h
# Procedure, shortened: (§1)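 Cells grown in RPMI1640 with 10% fetal bovine serum at 37 °C, 5% CO₂. Log-phase cells seeded at 5000 per well and incubated 12 h, then exposed to a range of compound concentrations for 48 h. MTT (5 mg/mL) added for 4 h, medium removed, formazan dissolved in DMSO, absorbance read. IC50 reported.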
# [3] = test system: MDA-MB-231; assay: Antiproliferative activity against human MDA-MB-231 cells after 48 hrs by MTT assay; assay type: functional, cell-based; details: MDA-MB-231, 48 h; procedure, shortened: as §1
# [4] = test system: K562; assay: Antiproliferative activity against human K562 cells after 48 hrs by MTT assay; assay type: functional, cell-based; details: K562, 48 h; procedure, shortened: as §1
# [5] = biological target: Bcl-2-like protein 1 (Homo sapiens, UniProt Q07817); assay: Competitive binding affinity to Bcl-XL (unknown origin) using 5-FAM-Bid-BH3 peptide preincubated for 30 mins before 5-FAM-Bid-BH3 peptide addition and measured 20 mins after 5-FAM-Bid-BH3 peptide addition by fluorescence polarization assayy
# Procedure, shortened: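 Same FP competition with FAM-Bid-BH3 peptide at 10 nM final in PBS pH 7.3. Protein and compound preincubated 30 min at room temperature. Final Bcl-2 376 nM, final Bcl-XL 170 nM. Polarization read at ex 485/em 535 nm in triplicate. IC50 fitted, then converted to Ki.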
# [6] = biological target: Apoptosis regulator Bcl-2 (Homo sapiens, UniProt P10415); assay: Competitive binding affinity to Bcl-2 (unknown origin) using 5-FAM-Bid-BH3 peptide preincubated for 30 mins before 5-FAM-Bid-BH3 peptide addition and measured 20 mins after 5-FAM-Bid-BH3 peptide addition by fluorescence polarization assay
# Procedure, shortened: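 Same FP competition with FAM-Bid-BH3 peptide at 10 nM final in PBS pH 7.3. Protein and compound preincubated 30 min at room temperature. IC50 fitted, then converted to Ki.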
# Chain of Apoptosis regulator Bcl-2 (P10415 whole entry): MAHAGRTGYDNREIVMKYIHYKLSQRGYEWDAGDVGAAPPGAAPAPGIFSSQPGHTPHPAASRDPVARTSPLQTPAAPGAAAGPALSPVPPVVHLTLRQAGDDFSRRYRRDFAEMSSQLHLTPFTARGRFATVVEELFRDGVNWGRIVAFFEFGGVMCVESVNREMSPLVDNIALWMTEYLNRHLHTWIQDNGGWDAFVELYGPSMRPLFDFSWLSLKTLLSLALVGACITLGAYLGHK
# Chain of Bcl-2-like protein 1 (Q07817 whole entry): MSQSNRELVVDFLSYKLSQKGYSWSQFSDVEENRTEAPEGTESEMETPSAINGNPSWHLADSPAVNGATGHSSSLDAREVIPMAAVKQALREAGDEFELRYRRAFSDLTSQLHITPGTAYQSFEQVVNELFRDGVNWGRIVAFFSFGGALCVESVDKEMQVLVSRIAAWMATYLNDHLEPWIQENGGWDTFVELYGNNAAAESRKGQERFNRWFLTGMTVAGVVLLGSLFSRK
# Chain of Induced myeloid leukemia cell differentiation protein Mcl-1 (Q07820 whole entry): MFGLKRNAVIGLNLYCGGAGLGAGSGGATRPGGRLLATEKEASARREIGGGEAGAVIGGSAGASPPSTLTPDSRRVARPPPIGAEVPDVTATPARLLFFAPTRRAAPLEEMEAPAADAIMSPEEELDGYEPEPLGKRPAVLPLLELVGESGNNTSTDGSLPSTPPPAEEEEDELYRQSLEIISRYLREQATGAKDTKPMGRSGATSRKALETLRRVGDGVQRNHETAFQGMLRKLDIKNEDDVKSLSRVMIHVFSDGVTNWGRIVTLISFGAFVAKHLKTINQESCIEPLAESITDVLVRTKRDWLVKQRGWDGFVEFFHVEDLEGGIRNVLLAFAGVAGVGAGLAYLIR
structure (smiles),measurement,setting,value
Cc1ccc(S(=O)(=O)NC(=O)[C@H](Cc2ccc(Br)cc2)NC(=O)[C@@H]2C[C@H](Oc3ccc(-c4ccccc4)cc3)CN2C(=O)OC(C)(C)C)cc1,Ki,[1],0.99 µM
CC(C)(C)OC(=O)N1C[C@@H](Oc2ccc(Br)cc2)C[C@H]1C(=O)NCC(=O)O,Ki,[1],> 10 µM
CC(C)[C@H](NC(=O)[C@@H]1C[C@H](Oc2ccc(Br)cc2)CN1C(=O)OC(C)(C)C)C(=O)O,Ki,[1],> 10 µM
Cc1ccc(-c2ccc(O[C@H]3C[C@@H](C(=O)N[C@@H](Cc4ccccc4)C(=O)NS(=O)(=O)c4ccc(C)cc4)N(C(=O)OC(C)(C)C)C3)cc2)cc1,Ki,[1],1.9 µM
CC(C)(C)OC(=O)N1C[C@@H](Oc2ccc(Br)cc2)C[C@H]1C(=O)N[C@@H](Cc1ccccc1)C(=O)O,Ki,[1],> 10 µM
CC(C)(C)OC(=O)N1C[C@@H](Oc2ccc(-c3ccccc3)cc2)C[C@H]1C(=O)N[C@@H](Cc1ccccc1)C(=O)O,Ki,[1],8.4 µM
CC(C)(C)OC(=O)N1C[C@@H](Oc2ccc(Br)cc2)C[C@H]1C(=O)N[C@H](C(=O)O)c1ccccc1,Ki,[1],> 10 µM
CC(C)(C)OC(=O)N1C[C@@H](Oc2ccc(-c3ccccc3)cc2)C[C@H]1C(=O)N[C@@H](Cc1ccc(Br)cc1)C(=O)NS(=O)(=O)c1ccccc1,Ki,[1],1.2 µM
CC(C)(C)OC(=O)N1C[C@@H](Oc2ccc(-c3ccccc3)cc2)C[C@H]1C(=O)N[C@@H](Cc1c[nH]c2ccccc12)C(=O)NS(=O)(=O)c1ccccc1,Ki,[1],3.2 µM
CC(C)(C)OC(=O)N1C[C@@H](Oc2ccc(-c3ccc(Cl)cc3)cc2)C[C@H]1C(=O)N[C@@H](Cc1ccc(Br)cc1)C(=O)NS(=O)(=O)c1ccc(Cl)c([N+](=O)[O-])c1,IC50,[2],11.2 µM
same,IC50,[3],15.8 µM
same,IC50,[4],21.9 µM
same,Ki,[5],2.1 µM
same,Ki,[6],0.83 µM
CC(C)(C)OC(=O)N1C[C@@H](Oc2ccc(-c3ccccc3)cc2)C[C@H]1C(=O)N[C@@H](Cc1ccc(Br)cc1)C(=O)NS(=O)(=O)c1ccc(Cl)c([N+](=O)[O-])c1,IC50,[2],10.7 µM
same,IC50,[3],13.6 µM
same,IC50,[4],23 µM
same,Ki,[5],2.2 µM
same,Ki,[6],0.93 µM
Cc1cc2c(C(C)C)c(O)c(O)c(C=O)c2c(O)c1-c1c(C)cc2c(C(C)C)c(O)c(O)c(C=O)c2c1O [GOSSYPOL],Ki,[1],0.39 µM
same,IC50,[2],5.78 µM
same,IC50,[3],9.42 µM
same,IC50,[4],5.91 µM
same,Ki,[5],0.77 µM
CC(C)C[C@H](NC(=O)[C@@H]1C[C@H](Oc2ccc(Br)cc2)CN1C(=O)OC(C)(C)C)C(=O)O,Ki,[1],> 10 µM
Cc1ccc(S(=O)(=O)NC(=O)[C@H](Cc2ccccc2)NC(=O)[C@@H]2C[C@H](Oc3ccc(-c4ccccc4)cc3)CN2C(=O)OC(C)(C)C)cc1,Ki,[1],3.3 µM
Cc1ccc(-c2ccc(O[C@H]3C[C@@H](C(=O)N[C@@H](Cc4ccc(Br)cc4)C(=O)NS(=O)(=O)c4ccc(Cl)c([N+](=O)[O-])c4)N(C(=O)OC(C)(C)C)C3)cc2)cc1,IC50,[2],13.8 µM
same,IC50,[3],14.9 µM
same,IC50,[4],22.1 µM
same,Ki,[5],1.2 µM
same,Ki,[6],0.55 µM
CC(C)[C@H](NC(=O)[C@@H]1C[C@H](Oc2ccc(-c3ccccc3)cc2)CN1C(=O)OC(C)(C)C)C(=O)O,Ki,[1],> 10 µM
CC(C)(C)OC(=O)N1C[C@@H](Oc2ccc(-c3ccccc3)cc2)C[C@H]1C(=O)N[C@H](C(=O)O)c1ccccc1,Ki,[1],> 10 µM
CC(C)C[C@H](NC(=O)[C@@H]1C[C@H](Oc2ccc(-c3ccccc3)cc2)CN1C(=O)OC(C)(C)C)C(=O)O,Ki,[1],> 10 µM
Cc1ccc(-c2ccc(O[C@H]3C[C@@H](C(=O)N[C@@H](Cc4ccccc4)C(=O)NS(=O)(=O)c4ccc(Cl)c([N+](=O)[O-])c4)N(C(=O)OC(C)(C)C)C3)cc2)cc1,IC50,[2],13.5 µM
same,IC50,[3],15.4 µM
same,IC50,[4],22.4 µM
same,Ki,[5],8.7 µM
same,Ki,[6],4.6 µM
Cc1ccc(-c2ccc(O[C@H]3C[C@@H](C(=O)N[C@@H](Cc4ccccc4)C(=O)NS(=O)(=O)c4ccccc4)N(C(=O)OC(C)(C)C)C3)cc2)cc1,Ki,[1],1.6 µM
CC(C)(C)OC(=O)N1C[C@@H](Oc2ccc(-c3ccccc3)cc2)C[C@H]1C(=O)NCC(=O)O,Ki,[1],> 10 µM
